Measurements from ChEMBL document CHEMBL1126160, “Synthesis and structure-activity relationships of 7-diazabicycloalkylquinolones, including danofloxacin, a new quinolone antibacterial agent for veterinary medicine” (J Med Chem, 1992).
In brackets after ≈: the same amount, converted by molar mass.

Tests used:
Type in all cases: functional
[1] = system: Actinobacillus pleuropneumoniae; assay: In vitro antibacterial activity against anaerobically grown Actinobacillus pleuropneumoniae ([…])
Procedure, shortened: (§1)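 Agar dilution MICs. Anaerobic strains were tested on tryptose agar with 5% bovine blood and incubated 48 h at 39 °C in an anaerobe chamber under N2/CO2/H2 (80:10:10).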

Trueperella pyogenes = assay: In vitro antibacterial activity against anaerobically grown Actinomyces pyogenes (14D002); procedure, shortened: as §1
Phocaeicola vulgatus = assay: In vitro antibacterial activity against anaerobically grown Bacteroides vulgatus (78D029); procedure, shortened: as §1
[2] = system: Bordetella bronchiseptica; assay: In vitro antibacterial activity against aerobically grown Bordetella bronchiseptica (73A009)
Procedure, shortened: (§2)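 Agar dilution MICs. Aerobic strains were tested on brain heart infusion agar and incubated aerobically at 37 °C for 18–20 h.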

Escherichia coli [3] = assay: In vitro antibacterial activity against aerobically grown Escherichia coli (51A538); procedure, shortened: as §2
Escherichia coli [4] = assay: Escherichia coli DNA cleavage endpoint value which is the minimum amount required (in micro g/mL) to induce detectable cleavage of supercoiled pBR322 substrate to linear form (gyrase); conditions: read-out: MIC
Procedure, shortened: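 DNA gyrase A and B subunits were purified from E. coli overproducers. About 2 units of holoenzyme were incubated with pBR322 in Tris-HCl pH 7.5 containing MgCl2, spermidine, DTT, 0.2 mM ATP, BSA and tRNA. Drug was added as 2-fold serial dilutions, and reactions ran for 60 min at 25 °C. Reactions were stopped with SDS and proteinase K, then run on agarose and stained with ethidium. The endpoint was the lowest concentration giving detectable linear DNA.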

[5] = In vitro antibacterial activity against Aerobically grown Pasteurella haemolytica (59B018); conditions: Mannheimia haemolytica; procedure, shortened: as §2
Pasteurella multocida = assay: In vitro antibacterial activity against aerobically grown Pasteurella multocida (59A006); procedure, shortened: as §2
Salmonella enterica = assay: In vitro antibacterial activity against aerobically grown Salmonella choleraesuis (58B015)
Staphylococcus aureus = assay: In vitro antibacterial activity against aerobically grown Staphylococcus aureus (54B004); procedure, shortened: as §2
[6] = In vitro evaluation for antibacterial activity against anaerobically grown Treponema hyodysenteriae (94A007); conditions: Brachyspira hyodysenteriae
Clostridium perfringens = assay: microbe, parasite or virus in culture

| Compound | MIC [1] [µg/mL] | MIC (Trueperella pyogenes) [µg/mL] | MIC (Phocaeicola vulgatus) [µg/mL] | MIC [2] [µg/mL] | MIC (Escherichia coli [3]) [µg/mL] | minimum concentration inducing gyrase-mediated DNA cleavage (Escherichia coli [4]) [µg/mL] | MIC [5] [µg/mL] | MIC (Pasteurella multocida) [µg/mL] | MIC (Salmonella enterica) [µg/mL] | MIC (Staphylococcus aureus) [µg/mL] | MIC [6] [µg/mL] | MIC (Clostridium perfringens) [µg/mL] |
| --- | --- | --- | --- | --- | --- | --- | --- | --- | --- | --- | --- | --- |
| CN1C2CC[C@@H]1CCN(c1nc3c(cc1F)c(=O)c(C(=O)O)cn3C1CC1)C2 | 0.2 (≈ 0.518 µM) | > 3.13 | > 3.13 | 0.78 (≈ 2.02 µM) | 0.39 (≈ 1.01 µM) | 3.12 | 0.39 (≈ 1.01 µM) | 0.1 (≈ 0.259 µM) | 0.78 (≈ 2.02 µM) | 0.78 (≈ 2.02 µM) | 3.13 (≈ 8.1 µM) | 0.78 (≈ 2.02 µM) |
| C=Cn1cc(C(=O)O)c(=O)c2cc(F)c(N3C[C@H]4CC[C@@H](C3)N4C)cc21 | 0.2 (≈ 0.56 µM) | 3.13 (≈ 8.76 µM) | 6.25 (≈ 17.5 µM) | 12.5 (≈ 35 µM) | 0.78 (≈ 2.18 µM) | 0.39 | 0.39 (≈ 1.09 µM) | 0.1 (≈ 0.28 µM) | 0.78 (≈ 2.18 µM) | 0.2 (≈ 0.56 µM) | 1.56 (≈ 4.37 µM) | 0.78 (≈ 2.18 µM) |
| CN1C2CC[C@@H]1CCN(c1cc3c(cc1F)c(=O)c(C(=O)O)cn3C)C2 |  |  |  | > 25 | 6.25 (≈ 17.4 µM) | 6.25 | 6.25 (≈ 17.4 µM) | 6.25 (≈ 17.4 µM) | 6.25 (≈ 17.4 µM) | 1.56 (≈ 4.34 µM) |  |  |
| CN1C2CC[C@@H]1CCN(c1cc3c(cc1F)c(=O)c(C(=O)O)cn3CCF)C2 | 0.39 (≈ 0.996 µM) | > 3.13 | > 3.13 | 1.56 (≈ 3.99 µM) | 1.56 (≈ 3.99 µM) | 3.12 | 1.56 (≈ 3.99 µM) | 0.39 (≈ 0.996 µM) | > 1.56 | 0.78 (≈ 1.99 µM) | > 3.13 | 1.56 (≈ 3.99 µM) |
| CNn1cc(C(=O)O)c(=O)c2cc(F)c(N3CCN4CCC3CC4)cc21 | < 0.05 | 6.25 (≈ 17.3 µM) | > 25 | 12.5 (≈ 34.7 µM) | 0.39 (≈ 1.08 µM) | 1.56 | 0.1 (≈ 0.277 µM) | 0.1 (≈ 0.277 µM) | 1.56 (≈ 4.33 µM) | 1.56 (≈ 4.33 µM) | 3.13 (≈ 8.69 µM) | 0.78 (≈ 2.16 µM) |
| C=Cn1cc(C(=O)O)c(=O)c2cc(F)c(N3CC[C@H]4CCC(C3)N4C)cc21 | 0.78 (≈ 2.1 µM) | > 3.13 | > 3.13 | 1.56 (≈ 4.2 µM) | 0.78 (≈ 2.1 µM) | 6.25 | 1.56 (≈ 4.2 µM) | 0.2 (≈ 0.538 µM) | 1.56 (≈ 4.2 µM) | 1.56 (≈ 4.2 µM) | 3.13 (≈ 8.43 µM) | 0.78 (≈ 2.1 µM) |
| CN1[C@@H]2CC[C@H]1CN(c1c(F)cc3c(=O)c(C(=O)O)cn(C4CC4)c3c1Cl)C2 | 0.2 (≈ 0.493 µM) | 3.13 (≈ 7.71 µM) | 0.78 (≈ 1.92 µM) | > 1.56 | 0.39 (≈ 0.961 µM) | 1.56 | 0.2 (≈ 0.493 µM) | 0.05 (≈ 0.123 µM) | 0.78 (≈ 1.92 µM) | 0.39 (≈ 0.961 µM) | > 3.13 | 0.78 (≈ 1.92 µM) |
| Cl.O.O=C(O)c1cn(-c2ccc(F)cc2)c2cc(N3CCN4CCC3CC4)c(F)cc2c1=O | 0.05 | 3.13 | 0.78 | 1.56 | 0.2 | 0.78 | 0.1 | 0.02 | 0.2 | 0.2 | 0.78 | 0.1 |
| O=C(O)c1cn(-c2ccc(F)cc2)c2cc(N3CCN4CCCC3C4)c(F)cc2c1=O (centres undefined) | 0.05 (≈ 0.118 µM) | 3.13 (≈ 7.36 µM) | 0.39 (≈ 0.917 µM) | 1.56 (≈ 3.67 µM) | 0.1 (≈ 0.235 µM) | 0.78 | 0.05 (≈ 0.118 µM) | 0.01 (≈ 0.0235 µM) | 0.2 (≈ 0.47 µM) | 0.1 (≈ 0.235 µM) | 0.2 (≈ 0.47 µM) | 0.2 (≈ 0.47 µM) |
| O=C(O)c1cn(C2CC2)c2c(Cl)c(N3C[C@@H]4C[C@H]3CN4)c(F)cc2c1=O | 0.005 (≈ 0.0132 µM) | 0.39 (≈ 1.03 µM) | 0.1 (≈ 0.265 µM) | 0.39 (≈ 1.03 µM) | 0.02 (≈ 0.0529 µM) | 0.09 | 0.005 (≈ 0.0132 µM) | 0.005 (≈ 0.0132 µM) | 0.02 (≈ 0.0529 µM) | 0.2 (≈ 0.529 µM) | 1.56 (≈ 4.13 µM) | 0.1 (≈ 0.265 µM) |
| O=C(O)c1cn(C2CC2)c2c(F)c(N3C[C@@H]4C[C@H]3CN4)c(F)cc2c1=O | < 0.005 | 0.39 (≈ 1.08 µM) | 1.56 (≈ 4.32 µM) | 0.39 (≈ 1.08 µM) | 0.01 (≈ 0.0277 µM) | 0.09 | 0.005 (≈ 0.0138 µM) | 0.005 (≈ 0.0138 µM) | 0.01 (≈ 0.0277 µM) | 0.39 (≈ 1.08 µM) | 1.56 (≈ 4.32 µM) | 0.05 (≈ 0.138 µM) |
| Cl.O.O=C(O)c1cn(CCF)c2c(F)c(N3CCN4CCC3CC4)c(F)cc2c1=O | < 0.05 | 3.13 | 6.25 | 6.25 | 0.39 | 0.19 | < 0.05 | 0.2 | 0.2 | 0.78 | 6.25 | 0.78 |
| C=Cn1cc(C(=O)O)c(=O)c2cc(F)c(N3CCN4CCC3CC4)cc21 | 0.02 (≈ 0.056 µM) | 3.13 (≈ 8.76 µM) | 3.13 (≈ 8.76 µM) | 1.56 (≈ 4.37 µM) | 0.1 (≈ 0.28 µM) | 0.39 | 0.05 (≈ 0.14 µM) | 0.05 (≈ 0.14 µM) | 0.1 (≈ 0.28 µM) | 0.2 (≈ 0.56 µM) | 0.39 (≈ 1.09 µM) | 0.2 (≈ 0.56 µM) |
| CN1[C@@H]2CC[C@H]1CN(c1cc3c(cc1F)c(=O)c(C(=O)O)cn3CCF)C2.Cl.O | 0.1 |  | 6.25 | 3.13 | 0.2 | 3.12 | 0.2 | 0.2 | 0.39 | 0.2 | 3.13 | 0.39 |
| CN1[C@@H]2CC[C@H]1CN(c1cc3c(cc1F)c(=O)c(C(=O)O)cn3-c1ccc(F)cc1)C2.Cl.O | 0.78 | > 3.13 | 0.78 | > 1.56 | 1.56 |  | 0.78 | 0.2 | > 1.56 | 0.78 | 1.56 | 3.13 |
| CN1C[C@@H]2C[C@H]1CN2c1c(F)cc2c(=O)c(C(=O)O)cn(C3CC3)c2c1F | < 0.05 | 0.78 (≈ 2.08 µM) | 3.12 (≈ 8.31 µM) | 0.39 (≈ 1.04 µM) | < 0.05 | 0.39 | < 0.05 | < 0.05 |  | 0.1 (≈ 0.266 µM) | 1.56 (≈ 4.16 µM) | 3.12 (≈ 8.31 µM) |
